From ChEMBL document CHEMBL1142546 (J Med Chem, 2008)
pIC50, pKi: −log10 of the molar value. Calls of active or inactive are those of the source. The calls are words filed in the database; no cut-off is given here.

Columns and labels:
[1] = Inhibition of chymotrypsin-like activity of rabbit 20S proteasome; parameters: species or system Oryctolagus cuniculus
Method in brief: (§1)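 Purified rabbit muscle 20S proteasome at 1.4 nM final. T-L used the same buffer without SDS and Boc-LRR-AMC. Serial dilutions were preincubated 5 min at 37 °C. AMC fluorescence ex 390/em 460 nm.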

[2] = Inhibition of trypsin-like activity of rabbit 20S proteasome; parameters: species or system Oryctolagus cuniculus; method in brief: as §1
[3] = Inhibition of caspase-like activity of rabbit 20S proteasome; parameters: species or system Oryctolagus cuniculus; method in brief: as §1
Oryctolagus cuniculus [4] = organism: Oryctolagus cuniculus; assay: Inhibition of chymotrypsin-like activity of rabbit 20S proteasome assessed as enzyme activity recovery 12 hrs after dialysis
Method in brief: (§2)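 Rabbit 20S proteasome (1.4 nM final) was incubated 1 h at ambient temperature with compound or DMSO (0.1% final) in 20 mM HEPES pH 7.3, 0.5 mM EDTA, 0.05% Triton X-100, 0.035% SDS (SDS omitted for T-L). Mixtures were dialysed (MWCO 12-14000) against assay buffer at ambient temperature. Samples taken at 0, 1, 2, 5, 24 h (some also 12 h) for site activity, normalised to DMSO controls.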

[5] = Stability in 20 mM HEPES buffer assessed as beta-lactone hydrolysis rate at pH 7.3 at 37 degC
Oryctolagus cuniculus [6] = organism: Oryctolagus cuniculus; assay: Inhibition of chymotrypsin-like activity of rabbit 20S proteasome assessed as enzyme activity recovery 24 hrs after dialysis; method in brief: as §2
Homo sapiens [7] = organism: Homo sapiens; assay: Inhibition of chymotrypsin-like activity of human 20S proteasome assessed as enzyme activity recovery 12 hrs after dialysis
[8] = Inhibition of chymotrypsin-like activity of yeast 20S proteasome; parameters: species or system Saccharomyces cerevisiae
Method in brief: (§3)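 Purified yeast 20S proteasome in 75 mM Tris-HCl pH 7.8 with 0.02% SDS. Serial compound dilutions were preincubated 5 min at 37 °C, then substrate was added: Suc-LLVY-AMC at 20 µM final (CT-L), Z-LLE-AMC (C-L), or Bz-VGR-AMC with SDS omitted (T-L). Cleaved AMC read at ex 390/em 460 nm.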

[9] = Inhibition of trypsin-like activity of yeast 20S proteasome; parameters: species or system Saccharomyces cerevisiae; method in brief: as §3
[10] = Inhibition of caspase-like activity of yeast 20S proteasome; parameters: species or system Saccharomyces cerevisiae; method in brief: as §3
[11] = Inhibition of chymotrypsin-like activity of human 20S proteasome
[12] = Inhibition of trypsin-like activity of human 20S proteasome
[13] = Inhibition of caspase-like activity of human 20S proteasome
Oryctolagus cuniculus [14] = organism: Oryctolagus cuniculus; assay: Inhibition of trypsin-like activity of rabbit 20S proteasome assessed as enzyme activity recovery 24 hrs after dialysis; method in brief: as §2
Oryctolagus cuniculus [15] = organism: Oryctolagus cuniculus; assay: Inhibition of caspase-like activity of rabbit 20S proteasome assessed as enzyme activity recovery 24 hrs after dialysis; method in brief: as §2
Homo sapiens [16] = organism: Homo sapiens; assay: Inhibition of trypsin-like activity of human 20S proteasome assessed as enzyme activity recovery 12 hrs after dialysis
Homo sapiens [17] = organism: Homo sapiens; assay: Inhibition of caspase-like activity of human 20S proteasome assessed as enzyme activity recovery 12 hrs after dialysis
[18] = Inhibition of chymotrypsin-like activity of human 20S proteasome assessed as release of free AMC substrate by fluorimetry based kinetic assay
[19] = Inhibition of trypsin-like activity of human 20S proteasome assessed as release of free AMC substrate by fluorimetry based kinetic assay
[20] = Inhibition of caspase-like activity of human 20S proteasome assessed as release of free AMC substrate by fluorimetry based kinetic assay
Homo sapiens [21] = organism: Homo sapiens; assay: Inhibition of chymotrypsin-like activity of human 20S proteasome assessed as inactivation rate by fluorimetry based kinetic assay
Homo sapiens [22] = organism: Homo sapiens; assay: Inhibition of trypsin-like activity of human 20S proteasome assessed as inactivation rate by fluorimetry based kinetic assay
Homo sapiens [23] = organism: Homo sapiens; assay: Inhibition of caspase-like activity of human 20S proteasome assessed as inactivation rate by fluorimetry based kinetic assay
Oryctolagus cuniculus [24] = organism: Oryctolagus cuniculus; assay: Inhibition of trypsin-like activity of rabbit 20S proteasome assessed as enzyme activity recovery 12 hrs after dialysis; method in brief: as §2
Oryctolagus cuniculus [25] = organism: Oryctolagus cuniculus; assay: Inhibition of caspase-like activity of rabbit 20S proteasome assessed as enzyme activity recovery 12 hrs after dialysis; method in brief: as §2

Row | SMILES | pIC50 [1] | pIC50 [2] | pIC50 [3] | Activity (Oryctolagus cuniculus [4]) | half-life [5] | Activity (Oryctolagus cuniculus [6]) | also measured
1 | C[C@H]1C(=O)N[C@@]2([C@@H](O)[C@@H]3C=CCCC3)C(=O)O[C@@]12C | 8.12 | 6.43 | 6.34 | inactive | 95 min | – | –
2 | C[C@@]12OC(=O)[C@]1([C@@H](O)[C@@H]1C=CCCC1)NC(=O)[C@@H]2CCOS(C)(=O)=O | 8.37 | 7.19 | 6.06 | – | 59 min | Active | –
3 | CCC[C@H]1C(=O)N[C@@]2([C@@H](O)[C@@H]3C=CCCC3)C(=O)O[C@@]12C | 7.62 | 5.96 | 5.92 | inactive | 171 min | – | –
4 | C[C@@]12OC(=O)[C@]1([C@@H](O)[C@@H]1C=CCCC1)NC(=O)[C@@H]2CCI [IODOSALINOSPORAMIDE] | 8.55 | 7.89 | 6.39 | – | 92 min | – | –
5 | C[C@@]12OC(=O)[C@@]1([C@@H](O)[C@@H]1C=CCCC1)NC(=O)[C@@H]2CCO [hydroxysalinosporamide A] | 7.85 | 5.92 | 5.92 | inactive | 85 min | – | –
6 | CN(C)c1cccc2c(S(=O)(=O)OCC[C@H]3C(=O)N[C@@]4([C@@H](O)[C@@H]5C=CCCC5)C(=O)O[C@@]34C)cccc12 | 8.52 | 7.92 | 7.05 | – | 179 min | – | –
7 | C[C@@]12OC(=O)[C@]1([C@@H](O)[C@@H]1C=CCCC1)NC(=O)[C@@H]2CCF [FLUOROSALINOSPORAMIDE] | 8.04 | – | – | – | 79 min | Active | –
8 | C[C@@]12OC(=O)[C@]1([C@@H](O)[C@@H]1C=CCCC1)NC(=O)[C@@H]2CCCl [MARIZOMIB] | – | – | – | – | 77 min | Active | Activity (Homo sapiens [7]): Active; pIC50 [8]: 8.70; pIC50 [9]: 7.23; pIC50 [10]: 5.59; pIC50 [11]: 8.46; pIC50 [12]: 7.55; pIC50 [13]: 6.37; Activity (Oryctolagus cuniculus [14]): Active; Activity (Oryctolagus cuniculus [15]): Active; Activity (Homo sapiens [16]): Active; Activity (Homo sapiens [17]): Active; pKi [18]: 7.64; pKi [19]: 7.01; pKi [20]: < 6.00; Activity (Homo sapiens [21]): 0.01 s⁻¹; Activity (Homo sapiens [22]): 0.003 s⁻¹; Activity (Homo sapiens [23]): > 0.02 s⁻¹
9 | C[C@@]12OC(=O)[C@]1([C@@H](O)[C@@H]1C=CCCC1)NC(=O)[C@@H]2CCBr [BROMOSALINOSPORAMIDE] | 8.59 | 7.85 | 6.54 | – | 80 min | – | –
10 | CC[C@H]1C(=O)N[C@@]2([C@@H](O)[C@@H]3C=CCCC3)C(=O)O[C@@]12C [SALINOSPORAMIDE B] | – | 6.21 | – | inactive | 190 min | – | pIC50 [8]: 7.80; pIC50 [9]: 5.98; pIC50 [10]: < 4.70; Activity (Oryctolagus cuniculus [24]): inactive; Activity (Oryctolagus cuniculus [25]): inactive
11 | Cc1ccc(S(=O)(=O)OCC[C@H]2C(=O)N[C@@]3([C@@H](O)[C@@H]4C=CCCC4)C(=O)O[C@@]23C)cc1 | 8.60 | 8.00 | 6.90 | – | 75 min | Active | –
